Assay outcomes deposited in PubChem by several laboratories.
Rows were chosen to be rich in hits. Some 2.5% of all compounds tested hit in one or more screens of this group.
NALP1 inh: NALP1 inflammasome inhibitors in reconstituted yeast, colorimetric, S. cerevisiae, triplicate retest; S. cerevisiae NALP1/ASC/caspase-1 growth, X-gal OD620, 72 h; inhibition, % at 10 µM; 280,000 tested, 0.61% active; in the data active means inhibition mostly above about 24%, no sharp cut-off; inactive means mostly below about 32%
MC4R ag barr: MC4R agonists recruiting beta-arrestin, primary screen, cell-based, luminescence, agonist arm of biased-ligand search. Melanocortin receptor 4 (Homo sapiens), P32245. U2OS MC4R beta-arrestin complementation; percent of melanotan II response, DMSO zero. AID 540308, 2011. 360,000 tested, 0.98% active. activation, % at 8.9 µM;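 active means activation above a per-plate cutoff, the mean activation of sample wells on that plate plus 3 SD, cut at about 8% in these data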
Target sequence (P32245 whole entry, looked up): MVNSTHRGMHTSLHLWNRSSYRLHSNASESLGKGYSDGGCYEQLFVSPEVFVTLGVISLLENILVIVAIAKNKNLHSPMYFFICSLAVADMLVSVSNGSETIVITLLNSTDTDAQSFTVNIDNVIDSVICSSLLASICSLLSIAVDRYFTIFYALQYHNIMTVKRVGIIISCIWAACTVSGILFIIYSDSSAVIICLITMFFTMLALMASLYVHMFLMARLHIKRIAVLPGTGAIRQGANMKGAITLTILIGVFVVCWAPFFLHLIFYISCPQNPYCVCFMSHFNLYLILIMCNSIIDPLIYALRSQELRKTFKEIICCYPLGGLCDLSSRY
MC4R antagonist: MC4R antagonists of cAMP signaling, primary screen, cell-based, TR-FRET, antagonist arm of biased-ligand search; MC4R-expressing cells, MTII-stimulated cAMP, LANCE TR-FRET; Melanocortin receptor 4 (Homo sapiens), P32245; inhibition, % at 6.5 µM; 360,000 tested, 0.48% active; AID 540295, 2011;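 active means inhibition above its plate's cutoff, the mean of tested wells on that plate plus 3 SD, cut at about 29% in these data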;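 further: 0% = Melanotan II alone and 100% = Melanotan II plus saturating MCL0020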
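System: U2OS cells stably expressing human melanocortin 4 receptor (MC4R). Reagent: Melanotan II challenge after compound preincubation. Doses: 6.5 µM. Times: 30-min compound, 1-h challenge, 1-h detection, room temperature. Measured by: TR-FRET with Eu-cAMP and labeled anti-cAMP, 671 nm. Replicates: singlicate.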
NALP3 yeast inh: NALP3 inflammasome inhibitors in reconstituted yeast, primary screen, luminescence, uHTS. 330,000 tested, 0.39% active. Yeast reconstituted NLRP3/ASC/caspase-1, beta-gal luminescence, 24 h. AID 2825, 2010. inhibition, % at 10 µM;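 active means inhibition of 50% or more; inactive means inhibition below 50%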;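 further: plate controls were induced DMSO wells for no effect and uninduced yeast grown without galactose for full effect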
Tb MetRS inh: T. brucei MetRS inhibitors, primary screen, biochemical, luminescence. purified T. brucei MetRS, ATP depletion, Kinase-Glo luminescence. inhibition, % at 11.9 µM. 360,000 tested, 0.4% active. AID 624268, 2012;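 active means inhibition above a per-plate cutoff of the control wells' mean inhibition plus 3 SD, cut at about 5.5% in these data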;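 further: 0% = DMSO wells median and 100% = median of wells with control inhibitor compound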
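technique = Kinase-Glo luminescence, ATP depletion format | system = purified MetRS (methionyl-tRNA synthetase) enzyme from Trypanosoma brucei | timing = 15 min preincubation, 2 h reaction, all 25 °C | evaluation = percent inhibition versus plate control medians | dosing = single dose, 11.9 µM final nominal, 0.9% final DMSO | also added = substrates ATP, L-methionine and bulk Escherichia coli tRNA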
Bfl-1 A1 inh: caspase 3/7 activation in MEF A1-2A-BIM cells, primary screen, A1 inhibitor project, cell-based, luminescence, HTS; Caspase-Glo 3/7 luminescence, 3 h; percent of clofoctol response, vehicle zero; caspase activation, % (no concentration beside the values); AID 2462, 2010; 330,000 tested, 0.066% active;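 active means over half of replicate activation scores above 10%, or exactly half above 10 with the replicate mean above 10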
TbMetRS confirm: T. brucei MetRS inhibitors, confirmation, biochemical, luminescence; shares compounds with Tb MetRS inh; T. brucei MetRS enzyme, luminescence (ATP depletion); inhibition, % at 11.9 µM; 1,400 tested, 93% active; AID 624412, 2012; in the data active means inhibition above about 7%
Jurkat cytotox: Jurkat T cell cytotoxicity, cytotoxicity control for T. brucei MetRS inhibitor project, luminescence, high throughput. AID 624413, 2012. 1,400 tested, 12% active. inhibition, % at 8.3 µM. Jurkat cells viability, ATP luminescence. shares compounds with Tb MetRS inh; in the data active means inhibition above about 15%;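 further: 0% = vehicle and 100% = reference inhibitor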
TbMetRS FP orth: T. brucei MetRS inhibitors, orthogonal assay for T. brucei MetRS inhibitor project, biochemical, fluorescence polarization. shares compounds with Tb MetRS inh. purified T. brucei MetRS. inhibition, % at 11.9 µM. 1,400 tested, 44% active; in the data active means inhibition above about 17%;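 further: 0% = vehicle wells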
* hit, by the source's call; / = no result shown.

SMILES	NALP1 inh	MC4R ag barr	MC4R antagonist	NALP3 yeast inh	Tb MetRS inh	Bfl-1 A1 inh	TbMetRS confirm	Jurkat cytotox	TbMetRS FP orth
CC(C(=O)Nc1ccc(O)cc1)c1cccc(C(=O)c2ccccc2)c1 (stereo not drawn)	5	-1	-3	15	22*	0	30*	19*	31*
Cc1cccc(Cn2c(=O)n(CCCC(=O)NCc3ccco3)c(=O)c3ccccc32)c1	32	0	-27	9	0	0	/	/	/
Oc1[nH]c(=S)sc1C=C1N=c2ccccc2=N1	4	-3	-4	27	6.5*	-1	15*	5	6
O=c1[nH]c(CSc2ncc(C(F)(F)F)cc2Cl)nc2ccccc12	-5	0	2	-36	53*	0	77*	11	54*
O=C1CCc2cc(S(=O)(=O)NCc3ccc(F)cc3)cc3c2N1CCC3	/	1	0	0	-1	-1	/	/	/
C[C@@H]1CN([C@H](C)CO)C(=O)c2c(c3ccccc3n2C)-c2ccccc2CO[C@H]1CN(C)C(=O)CCC(F)(F)F	/	0	0	/	0	/	/	/	/
Cc1nc2ccc(NC(=O)Cc3ccsc3)cc2s1	-2	-1	0	19	-2	-6	/	/	/
CCCCOCCCNc1ncnc2c1[nH]c1ccccc12	12	-2	0	0	93*	0	106*	44*	95*
COCCCN1C(=O)c2ccc(C(=O)NCc3ccccn3)cc2C1=O	16	-2	17	-3	1	0	/	/	/
Nc1nc2n(n1)C(c1ccco1)CC(c1ccc(Cl)cc1Cl)N2 (stereo not drawn)	32	0	25	19	9.6*	0	18*	5	1
CCOc1ccc(N2C(=O)CN(CC(=O)OC)C2=S)cc1	-27	-2	11	-13	0	0	/	/	/
COc1ccc2sc(N(CCCN(C)C)C(=O)c3ccc(S(=O)(=O)N(C)Cc4ccccc4)cc3)nc2c1	/	-2	6	8	0	0	/	/	/
COc1ccccc1-c1cnc(C(O)c2ccc(F)cc2C)[nH]1 (stereo not drawn)	/	0	-2	/	0	/	/	/	/
O=C(OC(C(=O)c1c[nH]c2ccccc12)c1ccccc1)c1cnccn1 (stereo not drawn)	7	0	0	1	15*	1	27*	-4	17*
O=C(CSc1ccc(-c2nc3ccccc3[nH]2)cn1)Nc1ccc(S(=O)(=O)N2CCCC2)cc1	16	1	4	-2	30*	0	33*	8	31*
Cc1ccc2[nH]c3c(NCc4ccco4)ncnc3c2c1	3	-1	5	9	45*	1	54*	28*	26*
Cc1cc2c(cc1C)-c1c(ssc1=Nc1ccc(S(N)(=O)=O)cc1)C(C)(C)N2	7	-2	16	7	0	2	/	/	/
N#Cc1nc(COc2ccc(Cl)cc2)oc1NCc1ccc2c(c1)OCO2	-6	3	-1	9	5.7*	0	9.8*	1	12
Cc1csc(NC(=O)CSc2nnnn2C)n1	-84	5	0	-4	-3	-1	/	/	/
CCC(=O)c1c[nH]c(C(=O)NCc2cccc(C(F)(F)F)c2)c1	13	1	0	11	6.0*	0	12*	5	9
CCNC(=O)NC(=O)C(C)OC(=O)c1ccc(-n2nc(SC)sc2=S)cc1 (stereo not drawn)	21	3	20	15	1	1	/	/	/
C#Cc1ccc([C@H]2C=C(C(=O)NCc3nc4ccccc4[nH]3)O[C@@H](OCc3ccc(CO)cc3)C2)cc1	/	-1	6	4	32*	-1	85*	0	68*
Cc1ccc(C(=O)C(C)OC(=O)CCN=C2NS(=O)(=O)c3ccccc32)cc1 (stereo not drawn)	/	-1	9	6	0	0	/	/	/
C=CCNc1ccccc1S(=O)(=O)NCc1ccccc1	/	1	-2	/	-2	/	/	/	/
O=S(=O)(c1ccc2c(c1)OCCO2)N1CCC(c2nc3ccc(Cl)cc3[nH]2)CC1	17	0	12	9	12*	-1	17*	24*	12
SMILES	NALP1 inh	MC4R ag barr	MC4R antagonist	NALP3 yeast inh	Tb MetRS inh	Bfl-1 A1 inh	TbMetRS confirm	Jurkat cytotox	TbMetRS FP orth
O=C(COc1ccc(Br)cc1)NNC(=O)c1ccc(-n2cncn2)c([N+](=O)[O-])c1	/	-3	9	9	20*	0	54*	1	23*
C[C@H](O)[C@@H]1C(=O)N2CCc3ccc(-c4ccccc4)cc3[C@@H]2C[C@@H]1N(C)C(=O)Nc1cc(Cl)cc(Cl)c1	/	0	9	/	0	/	/	/	/
Cc1cc(C)cc(Cn2c3ccc(NC(=S)NCc4ccccc4F)cc3c(=O)n2C)c1	/	2	3	/	8.5*	/	33*	-7	16
COc1cccc(-c2cnc(C(O)c3cc(Cl)cc(Cl)c3)[nH]2)c1 (stereo not drawn)	/	2	-3	/	54*	/	78*	1	57*
Clc1ccc2nc(SCc3nnc(-c4ccccc4)o3)[nH]c2c1	13	0	16	4	7.5*	-1	17*	6	7
CC(C)NC(=O)CCCOc1ccc(Cl)cc1Cl	50	0	8	29	6.3*	0	11*	-11	-2
Nc1ccc2c(c1)C(=O)C(=O)c1ccccc1-2	15	-1	-44	33	22*	0	15*	97*	3
CNC(=O)COC(=O)c1ccc(Cl)c(S(N)(=O)=O)c1	-3	-1	10	-3	6.4*	0	3	-5	3
COc1ccc(/C=C2\COc3ccccc3C2=O)cc1OC	64	2	15	36	0	1	/	/	/
OC(COc1ccc(Cl)cc1Cl)Cn1ccnc1 (stereo not drawn)	-1	-2	1	16	6.0*	1	14*	-1	4
O=C(Cn1c(CC(=O)N2CCOCC2)nc2ccccc21)Nc1ccc2c(c1)OC(F)(F)O2	-4	-2	-1	8	25*	0	41*	9	20*
Nc1nc2nonc2nc1N1CCCCC1	12	-2	2	0	7.1*	-1	13*	3	3
